Experimental data: ChEMBL document CHEMBL1121964, “Potential neuroleptic agents. 2,6-Dialkoxybenzamide derivatives with potent dopamine receptor blocking activities” (J Med Chem, 1982)

How the values were obtained:
Rattus norvegicus [1] = assay: In vivo blocking of apomorphine induced hyperactivity following 1 mg/kg i.p. in rats after 60 min.; type: functional; conditions: ip, 1 h, route intraperitoneal
Method in brief: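 Male Sprague-Dawley rats (250-300 g) were dosed ip with test compound in saline or water 60 min before apomorphine 1 mg/kg sc into the neck. Behavior was scored at 5, 20, 40 and 60 min. It was calculated by Theil's method with Sen's tie correction, with a 90% confidence interval.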

Rattus norvegicus [2] = assay: In vivo blocking of apomorphine induced stereotypies following 1 mg/kg i.p. in rats after 60 min.; type: functional; conditions: ip, 1 h, route intraperitoneal
Method in brief: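 Male Sprague-Dawley rats (250-300 g) received test compound ip in saline or water 60 min before sc apomorphine 1 mg/kg given into the neck. Stereotypy strength was scored at 5, 20, 40 and 60 min. It was derived by Theil's method with Sen's correction for ties, with a 90% confidence interval.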

Rattus norvegicus [3] = assay: The dosage at which 50% of the animals were cataleptic was measured after (ip) administration in male Sprague-Dawley rats; type: functional
Method in brief: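 Eight rats per dose level were tested. Both forelimbs were placed on a 7-cm-high horizontal bar, and failure to step off within 60 s counted as cataleptic. Testing was done 1, 2, 4, 8 and 24 h post-dose. ED50 with 95% confidence interval came from probit analysis of each compound's peak cataleptic effect.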

[4] = The acute toxicity was assessed after (ip) administration in male Sprague-Dawley rats; type: organism-based; conditions: rat, in vivo

Q: For CCN1CCCC1CNC(=O)c1c(OC)c(Cl)cc(Cl)c1OC (stereo not drawn), which ED50 (Rattus norvegicus [1]) is on record?
A: 3.1 µmol/kg

Q: And the ED50 (Rattus norvegicus [2])?
A: 5.4 µmol/kg

Q: And the ED50 (Rattus norvegicus [3])?
A: 16.8 µmol/kg

Q: What about the LD50 [4] of the same compound?
A: 224 µmol/kg

Q: With CCN1CCCC1CNC(=O)c1cc(S(N)(=O)=O)ccc1OC (stereo not drawn) [SULPIRIDE] as the compound, how does the ED50 (Rattus norvegicus [1]) read?
A: 65.6 µmol/kg

Q: And the ED50 (Rattus norvegicus [2])?
A: 212 µmol/kg

Q: What about the ED50 (Rattus norvegicus [3]) of the same compound?
A: 161 µmol/kg

Q: For CCN1CCCC1CNC(=O)c1c(OC)ccc(Br)c1OC.Cl (stereo not drawn), which ED50 (Rattus norvegicus [1]) is on record?
A: 12.8 µmol/kg

Q: What about the ED50 (Rattus norvegicus [2]) of the same compound?
A: 21.3 µmol/kg

Q: What about the ED50 (Rattus norvegicus [3]) of the same compound?
A: 47 µmol/kg

Q: And the LD50 [4]?
A: 817 µmol/kg

Q: What does the source list for CCN1CCC[C@@H]1CNC(=O)c1c(OC)c(Br)cc(Br)c1OC?
A: ED50 (Rattus norvegicus [1]): 13.1 µmol/kg; ED50 (Rattus norvegicus [2]): > 82 µmol/kg; LD50 [4]: 159 µmol/kg

Q: Which ED50 (Rattus norvegicus [1]) does the source give for CCN1CCC[C@H]1CNC(=O)c1c(OC)ccc(Cl)c1OC.Cl here?
A: 5.6 µmol/kg

Q: And the ED50 (Rattus norvegicus [2])?
A: 11.7 µmol/kg

Q: What about the LD50 [4] of the same compound?
A: ~826 µmol/kg

Q: For CCN1CCCC1CNC(=O)c1c(OC)c(Br)cc(Br)c1OC.Cl (stereo not drawn), which ED50 (Rattus norvegicus [1]) is on record?
A: 1.15 µmol/kg

Q: What about the ED50 (Rattus norvegicus [2]) of the same compound?
A: 4.6 µmol/kg

Q: What about the ED50 (Rattus norvegicus [3]) of the same compound?
A: 8.2 µmol/kg

Q: What about the LD50 [4] of the same compound?
A: 177 µmol/kg

Q: For CCN1CCC[C@@H]1CNC(=O)c1c(OC)ccc(Br)c1OC, which ED50 (Rattus norvegicus [1]) is on record?
A: 120 µmol/kg

Q: And the ED50 (Rattus norvegicus [2])?
A: > 196 µmol/kg

Q: With CCN1CCC[C@H]1CNC(=O)c1c(OC)c(Br)cc(Br)c1OC as the compound, how does the ED50 (Rattus norvegicus [1]) read?
A: 0.44 µmol/kg

Q: What about the ED50 (Rattus norvegicus [2]) of the same compound?
A: 2.1 µmol/kg

Q: What about the ED50 (Rattus norvegicus [3]) of the same compound?
A: 5.3 µmol/kg

Q: For CCN1CCCC1CNC(=O)c1c(OC)c(Cl)cc(Br)c1OC (stereo not drawn), which ED50 (Rattus norvegicus [1]) is on record?
A: 3.9 µmol/kg

Q: What about the ED50 (Rattus norvegicus [2]) of the same compound?
A: 7.3 µmol/kg

Q: What about the ED50 (Rattus norvegicus [3]) of the same compound?
A: 5 µmol/kg

Q: What about the LD50 [4] of the same compound?
A: 206 µmol/kg

Q: With CCOc1ccc(Br)c(OCC)c1C(=O)NC[C@@H]1CCCN1CC.Cl as the compound, how does the ED50 (Rattus norvegicus [1]) read?
A: 0.47 µmol/kg

Q: And the ED50 (Rattus norvegicus [2])?
A: 1.9 µmol/kg

Q: And the ED50 (Rattus norvegicus [3])?
A: 8.9 µmol/kg

Q: What about the LD50 [4] of the same compound?
A: 206 µmol/kg

Q: Which ED50 (Rattus norvegicus [1]) does the source give for O=C(CCCN1CCC(O)(c2ccc(Cl)cc2)CC1)c1ccc(F)cc1 [HALOPERIDOL] here?
A: 0.29 µmol/kg

Q: What about the ED50 (Rattus norvegicus [2]) of the same compound?
A: 0.27 µmol/kg

Q: What about the ED50 (Rattus norvegicus [3]) of the same compound?
A: 0.67 µmol/kg

Q: With CCOc1ccc(Cl)c(OCC)c1C(=O)NCC1CCCN1CC (stereo not drawn) as the compound, how does the ED50 (Rattus norvegicus [1]) read?
A: 2.8 µmol/kg

Q: And the ED50 (Rattus norvegicus [2])?
A: 7.2 µmol/kg

Q: And the ED50 (Rattus norvegicus [3])?
A: 31 µmol/kg

Q: Which results are given for CCOc1cccc(OCC)c1C(=O)NCC1CCCN1CC (stereo not drawn)?
A: ED50 (Rattus norvegicus [1]): 23.4 µmol/kg; ED50 (Rattus norvegicus [2]): > 40 µmol/kg

Q: Which ED50 (Rattus norvegicus [1]) does the source give for CCN1CCCC1CNC(=O)c1c(Cl)cccc1Cl (stereo not drawn) here?
A: > 80 µmol/kg

Q: And the ED50 (Rattus norvegicus [2])?
A: > 80 µmol/kg

Q: Which ED50 (Rattus norvegicus [3]) does the source give for CCN1CCC[C@H]1CNC(=O)c1c(OC)ccc(Br)c1OC.Cl here?
A: 24.5 µmol/kg

Q: What about the LD50 [4] of the same compound?
A: 794 µmol/kg

Q: Which ED50 (Rattus norvegicus [1]) does the source give for CCN1CCCC1CNC(=O)c1c(OC)ccc(Cl)c1OC (stereo not drawn) here?
A: 30.8 µmol/kg

Q: What about the ED50 (Rattus norvegicus [2]) of the same compound?
A: 42.7 µmol/kg

Q: Which ED50 (Rattus norvegicus [1]) does the source give for CCN1CCCC1CNC(=O)c1c(OC(C)C)cccc1OC(C)C.Cl (stereo not drawn) here?
A: > 80 µmol/kg

Q: What about the ED50 (Rattus norvegicus [2]) of the same compound?
A: > 80 µmol/kg

Q: What about the LD50 [4] of the same compound?
A: ~160 µmol/kg

Q: With CCN(CC1CCCN1CC)C(=O)c1c(OC)c(Br)cc(Br)c1OC (stereo not drawn) as the compound, how does the ED50 (Rattus norvegicus [1]) read?
A: > 80 µmol/kg

Q: And the ED50 (Rattus norvegicus [2])?
A: > 80 µmol/kg

Q: Which ED50 (Rattus norvegicus [1]) does the source give for CCOc1ccc(Br)c(OCC)c1C(=O)NCC1CCCN1CC (stereo not drawn) here?
A: 1.1 µmol/kg

Q: What about the ED50 (Rattus norvegicus [2]) of the same compound?
A: 4.7 µmol/kg

Q: And the ED50 (Rattus norvegicus [3])?
A: 15.7 µmol/kg

Q: Which ED50 (Rattus norvegicus [1]) does the source give for COc1ccc(Br)c(OC)c1C(=O)NCC1CCCN1 (stereo not drawn) here?
A: 47 µmol/kg

Q: What about the ED50 (Rattus norvegicus [2]) of the same compound?
A: 100 µmol/kg
